Assay results as given in paper PMC3201796 (Cell host & microbe, 2011).
Values after ≈ are worked out from the molar mass of the structure shown. Where two headings read alike, the source gives them in different places.

Tests used:
HSV-1 = test: HSV-1-infected athymic nude mice; assay type: in vivo
Summary of the method: (§1)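 Female NMRI athymic nude or hairless mice (~20 g, ~4 weeks; groups of five) scarified over ~1 cm² lumbosacral area with HSV-1 KOS (5×10^3 PFU) or HSV-2 G (5×10^2). Test compound 1% in 100% DMSO or CAPRISA 004-type gel, topical twice daily for 5 days from 1-2 h post-infection; same vehicle without drug as placebo. Lesions and mortality recorded over one month; Kaplan-Meier survival, log-rank test.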

HSV-2 [1] = test: HSV-2-infected athymic nude mice; assay type: in vivo
Summary of the method: as §1

HSV-1 and HSV-2 = assay type: cell-based; conditions: Fibroblast, read-out: EC50 values (inhibition of cytopathicity), range
Summary of the method: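 HEL fibroblasts or primary human keratinocytes (from neonatal foreskin) infected at 100 TCID50 per strain and grown 3 days at 37 °C, 5% CO2, with a range of test compound concentrations. CPE scored visually. […] Means of at least two independent experiments, ± SD.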

[2] = in vivo; cited from earlier work
HIV-1LAI = test: Tonsillar tissue coinfected with HSV-2G and HIV-1LAI, p24 release; assay type: cell-based; conditions: 66 μg/ml
Summary of the method: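 Tonsil tissue blocks (~2 mm) kept on collagen sponge at the air–liquid interface; 27 blocks per condition (9 per well). Infected with HSV-2 strain G, then HIV-1 LAI. Test compound added 12 h before infection and replenished at each medium change for the whole culture. p24 in medium over 3-day periods measured by bead-based assay. Six donors; means ± SEM.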

[3] = tested on: HSV-2 (strain NS and RV-124); test: Virus yield reduction assay; assay type: cell-based
Summary of the method: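 HEL monolayers infected with HSV-2 clinical isolates NS or RV-124 at two moi for 2 h at 37 °C, then washed and given test compound in duplicate. At 24, 48 and 72 h, virus released by freeze-thaw and titrated by plaque assay on HEL cells.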

HSV-2 [4] = assay type: cell-based; conditions: day 6, M/M
HEL cells = test: Cytotoxicity by cell morphology; assay type: cell-based, human
Summary of the method: (§2)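 Run in non-infected cultures in parallel with the antiviral assay. Cells exposed to test compound and examined microscopically at day 3. MCC is the lowest concentration giving a detectable change in cell morphology.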

HSV-2 [5] = test: HSV-2 cytopathicity in primary monocyte/macrophage cultures; assay type: cell-based; conditions: day 6, M/M
HSV-2G [6] = test: Human cervico-vaginal tissue ex vivo infected with HSV-2G; assay type: cell-based; conditions: 150 μg/ml
HSV-2 [7] = assay type: cell-based; conditions: for Virus production (TCID50/ml): M/M
HSV-1F = test: Human tonsillar tissue ex vivo infected with HSV-1; assay type: cell-based
[8] = MTT viability assay in epithelial TZM-Bl cells; assay type: cell-based, human; conditions: up to 1,000 μg/ml; data not shown
Summary of the method: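 Confluent TZM-Bl epithelial monolayers exposed to a range of test compound concentrations for 3–4 days, then given MTT dye. Viable cells convert it to formazan, measured by optical density.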

Cytostatic activity [9] = assay type: cell-based; conditions: human, PHKs, non-infected
HSV-2G [10] = test: Tonsillar tissue coinfected with HSV-2G and HIV-1LAI, HSV-2 DNA release; assay type: cell-based; conditions: 66 μg/ml; coinfected with HIV-1LAI; n=6
Summary of the method: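 Human tonsillar tissue blocks sequentially infected with HSV-2 G then HIV-1 LAI; 27 blocks per condition, 9 per well in 3 ml medium. Tenofovir at 66 µg/ml kept throughout culture; untreated donor-matched tissues as control. HSV-2 DNA release into medium measured by quantitative real-time PCR; release pooled from 27 blocks per donor; 6 donors.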

HSV-2G, HSV-2MS = test: Human tonsillar tissue ex vivo infected with HSV-2; assay type: cell-based; conditions: 66 μg/ml
PHKs = test: Cytotoxicity by cell morphology; assay type: cell-based, human; conditions: non-infected
Summary of the method: as §2

HSV-2G [11] = test: Organotypic epithelial raft cultures infected with HSV-2; assay type: cell-based
HSV-2 [12] = conditions: 1% vaginal gel, CAPRISA 004; ref Cates, 2010; cited from earlier work
HSV-1KOS = test: Organotypic epithelial raft cultures infected with HSV-1; assay type: cell-based
Cytostatic activity [13] = assay type: cell-based; conditions: human, HEL cells, non-infected
HIV-1 = conditions: 1% vaginal gel, 889 women, CAPRISA 004; ref Abdool Karim et al., 2010; cited from earlier work
[14] = 1% gel as in CAPRISA 004, topical
[15] = 1% in DMSO, topical, 5 days from day of infection

SMILES: C[C@H](Cn1cnc2c(N)ncnc21)OCP(=O)(O)O [Tenofovir, (R)-9-[2-(phosphonylmethoxypropyl)adenine]]
- appearance of lesions and death vs placebo gel (HSV-1; [14]): delayed the appearance of herpesvirus-related lesions and subsequent death
- morbidity and survival (HSV-1; [15]): statistically significant suppression of morbidity and prolonged the survival
- appearance of lesions and death vs placebo gel (HSV-2 [1]; [14]): delayed the appearance of herpesvirus-related lesions and subsequent death
- morbidity and survival (HSV-2 [1]; [15]): statistically significant suppression of morbidity and prolonged the survival
- EC50 (HSV-1 and HSV-2): 103 to 193 µg/mL (≈ 359 to 672 µM)
- AUC24hr in cervico-vaginal fluid [2]: 18600 µg·h/mL
- level in cervico-vaginal fluid at 24 hr post drug exposure [2]: ~ 100 μg/ml
- inhibition of HIV-1LAI (HIV-1LAI): inhibited completely
- changes in cell number ([3]; HEL cells, any drug concentration): no changes in cell number
- EC99 (drug concentration that decreases virus titers by two orders of magnitude) ([3]; HSV-2 RV-124 and NS, two moi, 24, 48, 72 h post-infection, PFU reduction): 214 to 390 µg/mL
- Virus production (PFU/ml) (HSV-2 [4]; 0.04 μg/ml): 8.5×10^4 PFU/ml
- Virus production (PFU/ml) (HSV-2 [4]; 0.2 μg/ml): 7.3×10^4 PFU/ml
- Virus production (PFU/ml) (HSV-2 [4]; 1 μg/ml): 6.6×10^4 PFU/ml
- Virus production (PFU/ml) (HSV-2 [4]; 5 μg/ml): 1.9×10^4 PFU/ml
- Virus production (PFU/ml) (HSV-2 [4]; 20 μg/ml): 2.2×10^3 PFU/ml
- Virus production (PFU/ml) (HSV-2 [4]; 100 μg/ml): No virus
- Virus production (PFU/ml) (HSV-2 [4]; 500 μg/ml): No virus
- Cell toxicity MCC (minimum cytotoxic concentration) (HEL cells; HEL, non-infected, cell morphology): >400 µg/mL
- cytotoxicity as assessed from HEL cell morphology (HEL cells; highest drug concentrations used (500 μg/ml)): no signs of tenofovir cytotoxicity
- Cytopathicity (CPE) (%) (HSV-2 [5]; 0.04 μg/ml): 85%
- Cytopathicity (CPE) (%) (HSV-2 [5]; 0.2 μg/ml): 80%
- Cytopathicity (CPE) (%) (HSV-2 [5]; 5 μg/ml): 60%
- Cytopathicity (CPE) (%) (HSV-2 [5]; 20 μg/ml): 5%
- Cytopathicity (CPE) (%) (HSV-2 [5]; 100 μg/ml): None
- Cytopathicity (CPE) (%) (HSV-2 [5]; 500 μg/ml): None
- reduction of HSV-2G replication (averaged over experiments) (HSV-2G [6]): 78 ± 9%
- HSV-2G DNA in culture medium (HSV-2G [6]; untreated 6.6 log10 copies/ml, n=5): 5.5 log10 copies/mL
- Virus production (TCID50/ml) (HSV-2 [7]; 0.04 μg/ml, day 6): 3.2×10^5 TCID50/ml
- Virus production (TCID50/ml) (HSV-2 [7]; 0.2 μg/ml, day 6): 3×10^5 TCID50/ml
- HSV-2 production (HSV-2 [7]; 1 μg/ml or 0.2 μg/ml, no significant protective effect): 2.4 to 3.0 × 10^5 TCID50/ml
- Virus production (TCID50/ml) (HSV-2 [7]; 1 μg/ml, day 6): 2.4×10^5 TCID50/ml
- Virus production (TCID50/ml) (HSV-2 [7]; 5 μg/ml, day 6): 7.2× 10^4 TCID50/ml
- Virus production (TCID50/ml) (HSV-2 [7]; 20 μg/ml, day 6): 1.3×10^4 TCID50/ml
- drop in HSV-2 production (HSV-2 [7]; 20 μg/ml, from 3.7 × 10^5 TCID50/ml in untreated): more than one log10
- Virus production (TCID50/ml) (HSV-2 [7]; 100 μg/ml, day 6): No virus
- Virus production (TCID50/ml) (HSV-2 [7]; 500 μg/ml, day 6 post infection): No virus
- HSV-2 replication in M/M (HSV-2 [7]; 500 and 100 μg/ml): completely suppressed
- reduction of replication vs donor-matched untreated tissue (HSV-1F; 66 μg/ml, HSV-1F): 99 ± 0.1%
- EC50 (HSV-1F; Human alphaherpesvirus 1, in Homo sapiens, read-out: EC50 for HSV suppression): 7 µg/mL (≈ 24.4 µM)
- MTT dye viability testing [8]: did not show measurable toxicity
- CC50 at 3 days (Cytostatic activity [9]): > 50 µg/mL
- suppression of HSV-2G replication (HSV-2G [10]): 96 ± 1%
- reduction of replication vs donor-matched untreated tissue (HSV-2G, HSV-2MS; HSV-2G): 87 ± 12%
- reduction of replication vs donor-matched untreated tissue (HSV-2G, HSV-2MS; HSV-2MS): 91.7 ± 3.2%
- Cell toxicity MCC (minimum cytotoxic concentration) (PHKs): >200 µg/mL
- activity against HSV-2 in rafts (HSV-2G [11]; 2 μg/ml): inactive
- log10 reduction in virus production (HSV-2G [11]; 50 μg/ml): 1.75 log10
- protection of virus-induced cytopathicity (HSV-2G [11]; 200 μg/ml): complete CPE protection
- log10 reduction in virus production (HSV-2G [11]; 200 μg/ml, 5 days of treatment): 5.4 log10
- protection of raft epithelium (histology) (HSV-2G [11]; 20 and 5 μg/ml): partially protective
- reduction of the risk of acquisition of HSV-2 (HSV-2 [12]): 51%
- log10 reduction in virus production (HSV-1KOS; 50 μg/ml): 0.81 log10
- protection of virus-induced cytopathicity (HSV-1KOS; 200 μg/ml): complete CPE protection
- log10 reduction in virus production (HSV-1KOS; 200 μg/ml, 5 days of treatment): 2.6 log10
- CC50 at 3 days (Cytostatic activity [13]): 547 ± 39 µg/mL (≈ 1900 µM)
- reduction of HIV-1 sexual transmission (HIV-1): 39%
